From ChEMBL document CHEMBL4400546, “A Cinchona Alkaloid Antibiotic That Appears To Target ATP Synthase in Streptococcus pneumoniae” (J Med Chem, 2019)
Converted amounts (≈) assume the structure as drawn. The source made the active and inactive calls. No cut-off for these calls is given here.

Experiments:
Streptococcus pneumoniae [1] = assay: Bactericidal activity against Streptococcus pneumoniae D39 assessed as fold reduction in CFU at 5 times MIC after 3 hrs by time-kill assay relative to control; format: functional
Method in brief: (§1)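 Time-kill in S. pneumoniae D39 at multiples of MIC. Killing is followed by OD620 up to 18 h, with CFU determined at each time point by plating. Vancomycin is the positive control. Four independent experiments.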

Streptococcus pneumoniae [2] = assay: Antibacterial activity against optochin-resistant Streptococcus pneumoniae R6 expressing atpE G145A mutant after 20 hrs by CLSI-based microdilution method; format: functional; conditions: R6, 20 h
Streptococcus pneumoniae [3] = assay: Bacteriostatic activity against Streptococcus pneumoniae D39 assessed as resistant frequency at 4 to 16 times MIC after 24 hrs by time-kill assay; format: functional, organism-based
[4] = tested on: Streptococcus pneumoniae D39; assay: Inhibition of wild-type Streptococcus pneumoniae D39 ATP synthase atpE G142C mutant assessed as reduction in intracellular pH at >0.25 to 8 ug/ml measured at 5 mins by pH-sensitive GFP-based fluorescence assay; format: cell-based
Method in brief: (§2)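 S. pneumoniae D39 WT and isogenic atpE G142C or G145A mutants carry a plasmid-borne ratiometric pH-sensitive GFP biosensor. Cells are in PBS pH 7.2 with 10 mM glucose and are treated with compound, DMSO (0.5% v/v) or CCCP (10 µM). Intracellular pH is read immediately and at 5-min intervals. Two independent experiments, each in triplicate.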

Escherichia coli = assay: Antibacterial activity against Escherichia coli TH4746 after 20 hrs by CLSI-based microdilution method; format: functional; conditions: TH4746, 20 h
[5] = Mitochondrial toxicity in human HepG2 cells assessed as reduction in cell viability after 24 hrs in presence of galactose by CellTiter-Glo assay; format: cell-based
Method in brief: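 HepG2 cells are grown in DMEM supplemented with 10 mM galactose or 10 mM glucose and treated for 24 h. Viability is read by CellTiter-Glo luminescence. The CC90 is the concentration inhibiting 90% of cell viability, taken from dose–response curves. Oligomycin and tamoxifen serve as controls.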

Streptococcus pneumoniae [6] = assay: Potentiation of vancomycin-induced antibacterial activity against Streptococcus pneumoniae D39 at 2 times MIC after 20 hrs by checkerboard assay; format: functional
Method in brief: (§3)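 Checkerboard combination assay in S. pneumoniae D39 with the partner antibiotic. Fractional inhibitory concentration indices were calculated, and the minimum FICI was taken per combination. Three to four independent checkerboards were run.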

[7] = tested on: Streptococcus pneumoniae D39; assay: Inhibition of wild-type Streptococcus pneumoniae D39 ATP synthase atpE G145 mutant assessed as reduction in intracellular pH at >2 ug/ml measured at 5 mins by pH-sensitive GFP-based fluorescence assay; format: cell-based; method in brief: as §2
Streptococcus pneumoniae [8] = assay: Bacteriostatic activity against Streptococcus pneumoniae D39 at 1 to 5 times MIC after 18 hrs by time-kill assay; format: functional, organism-based; method in brief: as §1
Streptococcus pneumoniae [9] = assay: Antibacterial activity against penicillin/erythromycin/meropenem/tetracycline-resistant Streptococcus pneumoniae TH2863 (19F) after 20 hrs by CLSI-based microdilution method; format: functional
[10] = tested on: Streptococcus pneumoniae D39; assay: Inhibition of wild-type Streptococcus pneumoniae D39 ATP synthase atpE assessed as intracellular pH at 0.0625 ug/ml measured at 5 mins by pH-sensitive GFP-based fluorescence assay (reference value: 7.34 +/- 0.04); format: cell-based; method in brief: as §2
Enterococcus faecium = assay: Antibacterial activity against Enterococcus faecium TH6064 after 20 hrs by CLSI-based microdilution method; format: functional; conditions: TH6064, 20 h
Staphylococcus aureus = assay: Antibacterial activity against Staphylococcus aureus TH4114 after 20 hrs by CLSI-based microdilution method; format: functional; conditions: TH4114, 20 h
Klebsiella pneumoniae = assay: Antibacterial activity against Klebsiella pneumoniae ATCC 13883 after 20 hrs by CLSI-based microdilution method; format: functional; conditions: ATCC 13883, 20 h
[11] = Cytotoxicity against human HepG2 cells assessed as reduction in cell viability after 48 hrs by Alamar Blue assay; format: cell-based
[12] = tested on: Mycobacterium tuberculosis; assay: Antibacterial activity against Mycobacterium tuberculosis H37Rv after […] by CLSI-based microdilution method; format: functional
Streptococcus pneumoniae [13] = assay: Bacteriostatic activity against Streptococcus pneumoniae D39 up 100 times MIC after 18 hrs by time-kill assay; format: functional, organism-based; method in brief: as §1
Streptococcus pneumoniae [14] = assay: Bacteriostatic activity against Streptococcus pneumoniae D39 at 1 to 5 times MIC using 10^7CFU inoculum after 18 hrs by time-kill assay; format: functional, organism-based; method in brief: as §1
Streptococcus pneumoniae [15] = assay: Potentiation of levofloxacin-induced antibacterial activity against Streptococcus pneumoniae D39 at 2 times MIC after 20 hrs by checkerboard assay; format: functional; method in brief: as §3
Enterobacter cloacae = assay: Antibacterial activity against Enterobacter cloacae TH11715 after 20 hrs by CLSI-based microdilution method; format: functional; conditions: TH11715, 20 h
Streptococcus pneumoniae [16] = assay: Antibacterial activity against amoxicillin/penicillin/erythromycin/ertapenem/moxifloxacin/cefotaxime-resistant Streptococcus pneumoniae TH2889 (6B) after 20 hrs by CLSI-based microdilution method; format: functional
[17] = tested on: Streptococcus pneumoniae D39; assay: Inhibition of wild-type Streptococcus pneumoniae D39 ATP synthase atpE assessed as intracellular pH at 0.25 ug/ml measured at 10 mins by pH-sensitive GFP-based fluorescence assay (reference value: 7.34 +/- 0.04); format: cell-based; method in brief: as §2
[18] = tested on: Streptococcus pneumoniae D39; assay: Inhibition of wild-type Streptococcus pneumoniae D39 ATP synthase atpE G142C mutant assessed as change in intracellular pH at 0.25 ug/ml measured at 5 mins by pH-sensitive GFP-based fluorescence assay (reference value: 7.34 +/- 0.04); format: cell-based; method in brief: as §2
Streptococcus pneumoniae [19] = assay: Potentiation of rifampicin-induced antibacterial activity against Streptococcus pneumoniae D39 at 2 times MIC after 20 hrs by checkerboard assay; format: functional; method in brief: as §3
Streptococcus pneumoniae [20] = assay: Antibacterial activity against optochin-resistant Streptococcus pneumoniae R6 expressing atpE G142C mutant after 20 hrs by CLSI-based microdilution method; format: functional; conditions: R6, 20 h
Acinetobacter baumannii = assay: Antibacterial activity against Acinetobacter baumannii TH9781 after 20 hrs by CLSI-based microdilution method; format: functional; conditions: TH9781, 20 h
Streptococcus pneumoniae [21] = assay: Antibacterial activity against Streptococcus pneumoniae R6 after 20 hrs by CLSI-based microdilution method; format: functional; conditions: R6, 20 h
[22] = tested on: Streptococcus pneumoniae D39; assay: Inhibition of wild-type Streptococcus pneumoniae D39 ATP synthase atpE assessed as intracellular pH at 8 ug/ml measured at 5 mins by pH-sensitive GFP-based fluorescence assay (reference value: 7.34 +/- 0.04); format: cell-based; method in brief: as §2
[23] = tested on: Streptococcus pneumoniae D39; assay: Inhibition of wild-type Streptococcus pneumoniae D39 ATP synthase atpE assessed as intracellular pH at 0.25 ug/ml measured at 15 mins by pH-sensitive GFP-based fluorescence assay (reference value: 7.34 +/- 0.04); format: cell-based; method in brief: as §2
Streptococcus pneumoniae [24] = assay: Antibacterial activity against Streptococcus pneumoniae D39 after 20 hrs by CLSI-based microdilution method; format: functional; conditions: D39, 20 h
Streptococcus pneumoniae [25] = assay: Bactericidal activity against Streptococcus pneumoniae D39 after 24 hrs; format: functional; conditions: D39, 24 h
[26] = Mitochondrial toxicity in human HepG2 cells assessed as reduction in cell viability after 24 hrs in presence of glucose by CellTiter-Glo assay; format: cell-based
Method in brief: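 HepG2 cells grown in DMEM with 10 mM glucose, treated 24 h; viability read by CellTiter-Glo luminescence. Value is the concentration giving 90% loss of viability (CC90) from dose-response curves, top concentration 300 µM.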

Streptococcus pyogenes = assay: Antibacterial activity against Streptococcus pyogenes ST157 after 20 hrs by CLSI-based microdilution method; format: functional; conditions: ST157, 20 h
Streptococcus mitis = assay: Antibacterial activity against Streptococcus mitis ST138 after 20 hrs by CLSI-based microdilution method; format: functional; conditions: ST138, 20 h
Streptococcus pneumoniae [27] = assay: Potentiation of penicillin-induced antibacterial activity against Streptococcus pneumoniae D39 at 2 times MIC after 20 hrs by checkerboard assay; format: functional; method in brief: as §3
[28] = tested on: Streptococcus pneumoniae D39; assay: Inhibition of wild-type Streptococcus pneumoniae D39 ATP synthase atpE assessed as intracellular pH at 0.0625 ug/ml measured immediately post treatment by pH-sensitive GFP-based fluorescence assay (reference value: 7.34 +/- 0.04); format: cell-based; method in brief: as §2
Streptococcus pneumoniae [29] = assay: Antibacterial activity against amoxicillin/penicillin/chloramphenicol/erythromycin/meropenem/cefotaxime-resistant Streptococcus pneumoniae TH2582 (19A) after 20 hrs by CLSI-based microdilution method; format: functional
[30] = tested on: Streptococcus pneumoniae D39; assay: Inhibition of wild-type Streptococcus pneumoniae D39 ATP synthase atpE assessed as intracellular pH at 0.25 ug/ml measured at 5 mins by pH-sensitive GFP-based fluorescence assay (reference value: 7.34 +/- 0.04); format: cell-based; method in brief: as §2
Pseudomonas aeruginosa = assay: Antibacterial activity against Pseudomonas aeruginosa TH4090 after 20 hrs by CLSI-based microdilution method; format: functional; conditions: TH4090, 20 h
Streptococcus pneumoniae [31] = assay: Antibacterial activity against amoxicillin/penicillin/cefotaxime/erythromycin/tetracycline-resistant Streptococcus pneumoniae TH2784 (19F) after 20 hrs by CLSI-based microdilution method; format: functional

CN[C@H](CC(C)C)C(=O)N[C@H]1C(=O)N[C@@H](CC(N)=O)C(=O)N[C@H]2C(=O)N[C@H]3C(=O)N[C@H](C(=O)N[C@H](C(=O)O)c4cc(O)cc(O)c4-c4cc3ccc4O)[C@H](O)c3ccc(c(Cl)c3)Oc3cc2cc(c3O[C@@H]2O[C@H](CO)[C@@H](O)[C@H](O)[C@H]2O[C@H]2C[C@](C)(N)[C@H](O)[C@H](C)O2)Oc2ccc(cc2Cl)[C@H]1O [VANCOMYCIN]
fold change (FC) (Streptococcus pneumoniae [1]): 1000

CC=C1C[N@]2CC[C@H]1C[C@H]2[C@H](O)c1ccnc2ccc(OC3CCC3)cc12
MIC (Streptococcus pneumoniae [2]): 4 µg/mL (≈ 11 µM)
Activity (Streptococcus pneumoniae [3]): Active
inhibition [4]: Active
MIC (Escherichia coli): > 128 µg/mL
CC90 at 24 h [5]: 150 µM
FIC (Streptococcus pneumoniae [6]): 0.63 - 1
inhibition [7]: Active
Activity (Streptococcus pneumoniae [8]): Active
MIC (Streptococcus pneumoniae [9]): 0.5 to 1 µg/mL (≈ 1.37 to 2.74 µM)
pH [10]: 7.02
MIC (Enterococcus faecium): 64 to 128 µg/mL (≈ 176 to 351 µM)
MIC (Staphylococcus aureus): 128 µg/mL (≈ 351 µM)
MIC (Klebsiella pneumoniae): 128 µg/mL (≈ 351 µM)
CC50 at 48 h [11]: 56 µM
MIC [12]: > 256 µg/mL
Activity (Streptococcus pneumoniae [13]): Active
Activity (Streptococcus pneumoniae [14]): Active
FIC (Streptococcus pneumoniae [15]): 0.63 - 1
MIC (Enterobacter cloacae): > 128 µg/mL
MIC (Streptococcus pneumoniae [16]): 0.5 µg/mL (≈ 1.37 µM)
pH [17]: 6.68
deltapH [18]: < 0.03
FIC (Streptococcus pneumoniae [19]): 0.63 - 1
MIC (Streptococcus pneumoniae [20]): 8 to 16 µg/mL (≈ 21.9 to 43.9 µM)
MIC (Acinetobacter baumannii): 128 µg/mL (≈ 351 µM)
MIC (Streptococcus pneumoniae [21]): 0.5 µg/mL (≈ 1.37 µM)
pH [22]: 6.66
deltapH [23]: -0.52
MIC (Streptococcus pneumoniae [24]): 0.7 µM (≈ 0.255 µg/mL)
MBC (Streptococcus pneumoniae [25]): 1 to 2 µg/mL (≈ 2.74 to 5.49 µM)
CC90 at 24 h [26]: 150 µM
MIC (Streptococcus pyogenes): 32 µg/mL (≈ 87.8 µM)
MIC (Streptococcus mitis): 16 µg/mL (≈ 43.9 µM)
FIC (Streptococcus pneumoniae [27]): 0.63 - 1
pH [28]: 7.11
MIC (Streptococcus pneumoniae [29]): 0.25 to 0.5 µg/mL (≈ 0.686 to 1.37 µM)
pH [30]: 6.82
MIC (Pseudomonas aeruginosa): > 128 µg/mL
MIC (Streptococcus pneumoniae [31]): 0.5 µg/mL (≈ 1.37 µM)
